Reference: ChEMBL document CHEMBL3792273, “Synthesis and pharmacological evaluation of mono-arylimidamides as antileishmanial agents” (Bioorg Med Chem Lett, 2016)

Assays:
[1] = Selectivity index, ratio of IC50 for cytotoxic activity against mouse J774 cells to IC50 for antileishmanial activity against Leishmania donovani; type: toxicity, cell-based; details: read-out: Ratio IC50
[2] = Selectivity index, ratio of IC50 for cytotoxic activity against mouse J774 cells to IC50 for antileishmanial activity against Leishmania amazonensis amastigotes; type: toxicity, cell-based; details: read-out: Ratio IC50
Leishmania amazonensis [3] = test: Antileishmanial activity against Leishmania amazonensis infected in mouse peritoneal macrophages after 72 hrs using 2 hrs parasite exposed mouse peritoneal macrophages
Leishmania amazonensis [4] = test: Antileishmanial activity against beta-lactamase expressing Leishmania amazonensis amastigotes overnight infected in CD1 mouse macrophages incubated for 72 hrs by nitrocefin dye based assay in presence of posaconazole; type: functional, organism-based
[5] = Drug level in BALB/c mouse liver at 40 mg/kg, po administered as single dose after 1 hr; type: ADME, organism-based; details: read-out: Drug uptake
Outline: (§1)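 Mice received a single oral dose of 100 μmol/kg (40 mg/kg). Compound levels in plasma, liver, spleen and kidney were measured at 1, 2 and 24 h post-dose and reported as concentrations. Values are means ± standard errors of triplicate determinations.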

[6] = Drug level in BALB/c mouse plasma at 40 mg/kg, po administered as single dose after 1 hr; type: ADME, organism-based; outline: as §1
[7] = Drug level in BALB/c mouse spleen at 40 mg/kg, po administered as single dose after 1 hr; type: ADME, organism-based; details: read-out: Drug uptake; outline: as §1
[8] = Drug level in BALB/c mouse liver at 40 mg/kg, po administered as single dose after 24 hrs; type: ADME, organism-based; details: read-out: Drug uptake; outline: as §1
[9] = Drug level in BALB/c mouse plasma at 40 mg/kg, po administered as single dose after 24 hrs; type: ADME, organism-based; outline: as §1
Mus musculus = test: Toxicity in BALB/c mouse assessed as drug tolerance at 30 mg/kg/day, ip for 5 days; type: organism-based; details: in vivo, 120 h
Outline: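 Compound was dissolved in water and injected i.p. into healthy, uninfected BALB/c mice at 30 mg/kg/day once daily for 5 consecutive days to assess in vivo tolerability.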

[10] = Drug level in BALB/c mouse spleen at 40 mg/kg, po administered as single dose after 24 hrs; type: ADME, organism-based; details: read-out: Drug uptake; outline: as §1

Compound	selectivity ratio [1]	selectivity ratio [2]	Activity (Mus musculus)	further results
CC(C)Oc1cc(NC(=N)c2ccccn2)ccc1-c1ccc(-c2ccccc2)s1	3.1	3	–	–
COc1ccc(-n2cc(-c3ccc(NC(=N)c4ccccn4)cc3OC(C)C)nn2)cc1	10	5.5	–	–
CC[C@@H]([C@H](C)O)n1ncn(-c2ccc(N3CCN(c4ccc(OC[C@@H]5CO[C@@](Cn6cncn6)(c6ccc(F)cc6F)C5)cc4)CC3)cc2)c1=O [POSACONAZOLE]	–	–	–	IC50 (Leishmania amazonensis [3]): 1600 nM
CC(C)Oc1cc(NC(=N)c2ncccn2)ccc1-c1ccc(-c2ccccc2)o1	27	18	–	–
CC(C)Oc1cc(NC(=N)c2ccccn2)ccc1-c1cnc(-c2ccccc2)o1	24	41	–	–
CC(C)Oc1cc(NC(=N)c2ccccn2)ccc1-c1ccc(-c2ccccc2)o1.CS(=O)(=O)O	≥ 25	≥ 25	Non-toxic	IC50 (Leishmania amazonensis [4]): 55 nM; concentration at 1 h [5]: 12600 nM; concentration at 1 h [6]: 1900 nM; concentration at 1 h [7]: 4700 nM; concentration at 24 h [8]: 600 nM; concentration at 24 h [9]: 140 nM; concentration at 24 h [10]: 600 nM
CS(=O)(=O)O.N=C(Nc1ccc(-c2ccc(-c3ccccc3)o2)c(OC2CCCC2)c1)c1ccccn1	≥ 25	≥ 25	Non-toxic	–
CC(C)Oc1cc(NC(=N)c2ccccn2)ccc1-c1ccc(-c2ccco2)o1.Cl	≥ 25	≥ 25	Non-toxic	–
